Measurements collected from several papers.
Lines come from different studies, so protocols differ.
Target: Cytochrome P450 3A4 (CYP3A4, Homo sapiens, UniProt P08684)
Effect on: enzyme activity
Action: inhibitor

| Structure (SMILES) | assay | test system | setting | measurement | value |
| --- | --- | --- | --- | --- | --- |
| Nc1nc(N)c2nc(CNc3ccc(C(=O)c4ccccc4)cc3)cnc2n1 | luciferase |  |  | IC50 | 43700 nM |
| O=C(NCCN1CCCC1)c1cc(-c2ccc(CN3CCOCC3)cc2)nc2ccc(F)cc12 |  | human, liver microsomes | midazolam probe | IC50 | > 100000 nM |
| CCCCC1=NC2(CCCC2)C(=O)N1Cc1ccc(-c2ccccc2S(=O)(=O)Nc2noc(C)c2C)c(COCC)c1 |  |  |  | Ki | 6330 nM |
| CC1=CC(=O)C(C(C)C)=CC1=O | fluorescence |  | pH 7.4 | IC50 | 1200 nM |
| COc1ccc2c(Cc3ccccc3F)c3n(c(=O)c2c1OC)CCc1cc2c(cc1-3)OCO2 |  |  |  | IC50 | 2700 nM |
| Cc1ccc2nc(-c3ccccc3)c(CNc3ccc(F)cc3)n2c1 |  |  |  | IC50 | 270 nM |
| COc1cc2c(c(OC)c1OC)-c1c(cc3c(c1OC)OCO3)C[C@H](C)[C@](C)(O)[C@H]2OC(=O)c1ccccc1 |  |  | 15 min, pH 7.4 | IC50 | 140 nM |
| COc1ccn2c(Nc3ccccc3F)c(-c3ccncn3)nc2c1 |  |  |  | IC50 | 270 nM |
| COC(=O)C1CCN(C(=O)c2ccc(SCc3cnc4nc(N)nc(N)c4n3)nc2)CC1 | luciferase |  |  | IC50 | 11700 nM |
| CCc1cc(/C(C)=N/OCc2ccc(C3CCCCC3)c(C(F)(F)F)c2)ccc1CN1CC(C(=O)O)C1 |  | human, liver microsomes | 20 min, testosterone probe | IC50 | 600 nM |
| Nc1nc(N)c2nc(C(=O)NCc3cccc(C(F)(F)F)c3)cnc2n1 | luciferase |  |  | IC50 | 13800 nM |
| COc1ccc2c(Cc3ccccc3F)c3[n+](cc2c1OC)CCc1cc2c(cc1-3)OCO2 |  |  |  | IC50 | 800 nM |
